Screening results from PubChem BioAssay.
Diaphorase act: counter-screen for diaphorase-based assays: diaphorase activators and chemical reducers; Diaphorase/resazurin coupled assay, resorufin fluorescence, 16 min; stronger effect = higher value; 1 = vehicle wells, 0 = NADH-free wells; activation factor at 20 µM; 190,000 compounds, 0.005% hits;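 active means diaphorase activity raised at least twofold by the compound at 20 µM; inactive means activation factor below 2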
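Measured by – red resorufin fluorescence at 544/590 nm excitation/emission · Test system – Clostridium kluyveri diaphorase, purified enzyme · Incubation – reaction time 16 min, room temperature · Buffer or medium – 50 mM HEPES pH 7.4 with 4.542 mM MgCl2, 0.005% Tween 20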
Diaphorase inh: inhibits diaphorase or chemically oxidizes, flagging diaphorase assay artifacts | 190,000 compounds, 0.69% hits | diaphorase resazurin-to-resorufin fluorescence, NADH, 16 min; bacterial (C. kluyveri) enzyme, not human | inhibition, % at 20 µM;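 active means primary screen inhibition at 20 µM above a set limit, cut at about 50% in these data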;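 further: plate controls were DMSO with full reaction for no effect and wells lacking NADH for full effect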
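material = Clostridium kluyveri diaphorase enzyme | amount = 0.14 U/mL diaphorase, enzyme working solution | schedule = incubation 16 min, room temperature | detection = fluorescence of resorufin formed from resazurin, Ex 544/Em 590 nm | benchmarks = positive control minus NADH, DMSO neutral control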
Lmaj promast: Leishmania major promastigote growth inhibition | Leishmania major promastigotes, resazurin fluorescence viability | inhibition, % at 10 µM | 200,000 compounds, 9% hits | AID 1063;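 further: promastigotes grown with compound for 44 hours at 28 °C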
G6PDH counter: L. mesenteroides G6PDH inhibition counter-screen; Purified L. mesenteroides G6PDH, diaphorase/resazurin coupled fluorescence, 45 min; inhibition, % at 5 µM; 200,000 compounds, 0.12% hits; AID 1020
WT yeast gro inh: growth inhibition of WT yeast, mitochondrial fusion screen. mitochondrial fusion phenotypic screen, WT strain. inhibition, % at 10 µM. AID 1362. 190,000 compounds, 2.1% hits; in the data active means inhibition above about 58%; tested in S. cerevisiae
* = called active by the depositor; . = no result shown. This is a sample that favours compounds with a hit; in the whole collection about 11% have one here. Unless noted, no stated cut-off is given here; in the data, active means inhibition above about 50%; inactive means the rest.

SMILES	Diaphorase act	Diaphorase inh	Lmaj promast	G6PDH counter	WT yeast gro inh
O=C(COc1ccc(C(=O)c2ccccc2)cc1)NC1CCCCC1	0.8	17.9	52.5*	-1.7	-12.9
O=C1CN(C(=O)c2cc([N+](=O)[O-])ccc2Cl)C(c2ccc(F)cc2)c2cc(F)ccc2N1 (centres undefined)	0.9	10.2	79.3*	3.7	19.6
CCCCn1c(-c2csc(C(C)C)c2)n[nH]c1=S	0.8	22.1	-6.2	2.2	65.1*
Fc1ccccc1CNC(=S)Nc1cccc(C(F)(F)F)c1	0.8	20.7	18.6	-3.7	35.0
CN1CCC(N2CCN(c3cccc(C(F)(F)F)c3)CC2)CC1	0.9	12.5	100.1*	5.7	-6.6
Cc1nn2c(C(F)(F)F)cc(-c3ccc(Cl)cc3)nc2c1C(=O)N1CCOCC1	0.8	16.4	92.0*	10.6	11.8
O=C1/C(=C\c2cccnc2)SC(=S)N1C1CCS(=O)(=O)C1 (centres undefined)	1	1.4	72.9*	-0.1	-11.3
Cc1cc(N2CCN(C)CC2)nc2ccc(NC(=O)c3ccc(Br)o3)cc12	1	-0.9	92.1*	5.3	1.1
CCCc1cc(=O)[nH]c(SCC(=O)N2CCN(S(=O)(=O)c3ccc(Cl)cc3)CC2)n1	0.8	15.3	66.6*	8.2	-23.3
COC(=O)Cc1c(C)[nH]n(-c2cc(Cl)cc(Cl)c2)c1=O	0.8	24.3	-12.4	11.3	-19.1
COc1ccc(C(=O)/C=C/c2ccccc2F)c(OC(=O)c2ccc([N+](=O)[O-])cc2)c1	0.8	16.6	91.2*	4.1	26.2
COc1ccc2[nH]cc(CCn3ccc(O)c(C/C=C/c4ccccc4)c3=O)c2c1	0.7	28.1	100.0*	9.2	-4.4
Cc1ccc(-c2c3c([nH]c(=S)c2C#N)CCCC3)o1	0.5	50.6*	-2.5	19.5	2.5
COC(=O)c1ccc(NC(=O)C2CC2)o1	0.9	12.6	-7.3	2.9	-11.1
CS(=O)(=O)N(CCC#N)Cc1ccc(/C=C2\C(=O)Nc3ccccc32)o1	0.8	19.2	6.7	5.6	6.4
c1ccc(-c2csc3ncnc(NCC4COc5ccccc5O4)c23)cc1 (centres undefined)	0.7	25.2	17.3	-2.3	72.2*
NC(=O)c1cc(NC(=O)c2cc(Br)c(Br)s2)cc(C(N)=O)c1	1.2	-19.5	1.8	-6.5	-21.7
O=C(c1ccccc1)C1CCN(CC(=O)N2CCN(c3ccccc3)CC2)CC1	0.6	39.5	92.3*	-2.1	-8.1
Cc1ccc2c(CN3CCN(CCO)CC3)cc(=O)oc2c1	0.8	18.3	1.4	3.0	-7.8
O=C(Nc1nc(-c2ccc(Cl)cc2)cs1)c1cccnc1	0.9	11.2	-0.8	7.7	1.4
c1cnc2ccc(C(c3nnnn3C3CCCCC3)N3CCCCC3)cc2c1 (centres undefined)	0.8	21.2	28.4	7.2	7.9
Fc1ccc(CNC(=S)Nc2cccc(C(F)(F)F)c2)cc1	0.9	12.0	2.1	7.8	58.5*
COc1ccccc1-c1coc2cc(OC(=O)/C=C/c3ccccc3)ccc2c1=O	0.9	8.2	-4.5	-25.8	2.2
Cc1nc(N2CCN(C(=O)c3ccc(Cl)cc3)CC2)c(C#N)c2c1COC(C)(C)C2	0.8	23.0	3.0	-21.9	14.9
Cc1nc2ccccn2c1C(=O)N/N=C/c1cc(C)n(-c2ccc(Cl)cc2)c1C	0.9	12.1	12.1	-1.5	21.1
SMILES	Diaphorase act	Diaphorase inh	Lmaj promast	G6PDH counter	WT yeast gro inh
CCN(CC)C1=NC=CC(c2ccccc2)=CC1C (centres undefined)	1	4.9	2.1	-2.5	-21.6
CN(C)CCCN(C(=O)c1ccc(S(=O)(=O)N(C)C)cc1)c1nc2cc3c(cc2s1)OCO3	0.9	6.3	10.1	-0.2	-1.0
COCCn1c(-c2ccc(Cl)cc2)cnc1SCC(=O)NCCc1ccc(OC)c(OC)c1	0.9	11.3	70.5*	-13.1	0.2
COc1ccccc1NC(=S)N(Cc1ccccn1)Cc1ccccc1Cl	1	3.4	16.1	3.4	67.1*
Cc1ccc(S(=O)(=O)N2CCN(C(C)C(=O)Nc3ccccc3-c3ccccc3)CC2)cc1 (centres undefined)	0.9	10.2	93.6*	3.6	-0.1
Cc1ccc(NC(NC(=O)OCCn2c([N+](=O)[O-])cnc2C)C(Cl)(Cl)Cl)cc1 (centres undefined)	0.9	11.9	12.9	3.7	-7.8
CC(C)NC(=O)c1ccc2c(=O)n(C3CCCC3)c(=S)[nH]c2c1	0.9	5.1	1.0	3.0	-17.7
CCc1ccc(OCC(=O)NC(C)(C)C)cc1	0.8	15.5	62.7*	8.5	-3.7
COc1ccccc1/C=C/[C@@H]1C[C@H]2CN(Cc3cccc(Cl)c3)C(=O)[C@]23CCCN13	.	.	4.0	14.0	7.1
CSC1=NC(C)(C)C=C(/C=C/c2ccc(Cl)cc2Cl)N1	0.8	22.2	71.7*	7.4	68.0*
C/C(N)=C(/C#N)C(=O)CSc1nc2ccccc2[nH]1	0.9	7.7	1.9	4.4	15.7
CC1CCN(CCCNC(=O)c2cc3sccc3n2C)CC1	0.9	7.8	91.8*	14.0	0.9
Cc1ccc(C(=O)N2CCN3C(=O)c4ccccc4C23c2ccc(Cl)cc2)cc1 (centres undefined)	0.8	22.3	93.8*	-0.1	-18.1
COc1ccc(C(=O)/C(C#N)=N/Nc2cccc([N+](=O)[O-])c2)cc1	0.9	13.8	8.8	7.6	22.4
COc1ccc(/C=C/C(=O)NC(=S)NNC(=O)c2c(-c3ccccc3)noc2C)cc1	1.1	-9.1	3.4	-17.6	-26.2
COc1ccc(C2c3c(-c4ccccc4O)n[nH]c3C(=O)N2CCc2ccc(OC)c(OC)c2)cc1 (centres undefined)	0.9	8.8	89.3*	-8.9	-8.2
COc1ccccc1C(=O)NCC(=O)OCC(=O)c1ccc2c(c1)-c1ccccc1C2	0.8	18.4	-4.1	-21.5	5.4
Fc1ccccc1N1CC(c2ccccc2)C(c2cccs2)=N1 (centres undefined)	0.8	18.1	-0.7	5.0	41.7
CCC(C)(C)C1CCC(=NNC(=S)Nc2cccnc2)CC1 (centres undefined)	0.8	16.9	0.2	8.0	-4.8
O=C(COC(=O)c1ccc2ncsc2c1)Nc1ncc(Cl)cc1Cl	0.9	9.5	-5.2	8.8	19.0
O=C(NC1CCCC1)C(c1ccsc1)N(Cc1ccco1)C(=O)Cc1cccs1 (centres undefined)	0.9	14.0	62.3*	6.2	8.8
COCCCn1c(C(C)C)nc2oc3cc(OC)ccc3c(=O)c2c1=O	0.8	20.4	-1.6	4.2	13.1
CCN1CCN(CCOc2cccc(Cl)c2Cl)CC1	1	2.2	85.8*	11.7	-0.1
Cc1ccc(NC(=O)c2cc(-c3ccccc3)nn2-c2ccccc2)c(Br)c1	0.9	13.1	68.8*	-0.4	64.6*
CCOC(=O)C1(Cc2ccccc2C)CCCN(Cc2cc(OC)c(O)c(OC)c2)C1 (centres undefined)	0.9	11.8	12.4	58.6*	-5.0
SMILES	Diaphorase act	Diaphorase inh	Lmaj promast	G6PDH counter	WT yeast gro inh
Cc1ccc(C(=O)Nc2ccc3cn[nH]c3c2)cc1S(=O)(=O)N1CCCCC1	1	1.9	50.3*	-4.2	-0.9
O=C1C=CC(O)(c2cc(=O)c3c(O)cc(O)cc3o2)C=C1	0.9	10.4	70.0*	18.0	-3.1
CC(C)(C)c1nnc(N/N=C/c2ccccc2)n(N)c1=O	0.9	7.0	-4.7	4.5	7.2
COC(=O)C1=C(CSc2nc3ccccc3s2)NC(=O)NC1c1ccc(F)cc1 (centres undefined)	0.8	16.0	12.9	-4.2	2.4
O=C(N/N=C/C(Br)=C/c1ccccc1)c1n[nH]c2c1CCC2	0.8	20.8	98.3*	-5.6	49.9
COc1ccc(C[C@H]2CN3C(=NC[C@@H]3Cc3ccccc3)N2CCNC(=O)c2ccc(C)c(Br)c2)cc1	1.6	-58.2	95.2*	6.4	21.1
